Experiments:
Assay type in all cases: functional
Oryctolagus cuniculus [1] = species: Oryctolagus cuniculus; test: Inhibition of contraction induced by caffeine on rabbit renal artery; parameters: concentration or dose not given beside the values
In short: (§1)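 Male New Zealand White rabbit left renal artery rings (2.5–3 mm) in Krebs' solution at 37 °C, gassed 95% O2/5% CO2, 3 g preload, 90 min equilibration, isometric tension. Three matched control contractions to caffeine 10 mM, then caffeine contractions repeated at 20 min with each rising test concentration until maximal inhibition. IC50 by linear regression; five to nine preparations.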

Oryctolagus cuniculus [2] = species: Oryctolagus cuniculus; test: Concentration which inhibits 50% of contraction induced by caffeine on rabbit renal artery; in short: as §1
Oryctolagus cuniculus [3] = species: Oryctolagus cuniculus; test: Concentration which inhibits 50% of contraction induced by phenylephrine on rabbit renal artery
In short: (§2)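 Endothelium-denuded arterial rings, with denudation confirmed by no acetylcholine (1 μM) relaxation of tissue precontracted with phenylephrine 0.1 μM. After reproducible 40 mM K+ responses, sustained tonic contraction to K+ 40 mM or phenylephrine 5 μM. Test compound added cumulatively until maximal relaxation.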

Oryctolagus cuniculus [4] = species: Oryctolagus cuniculus; test: Concentration which inhibits 50% of contraction induced by potassium on rabbit renal artery; in short: as §2
Oryctolagus cuniculus [5] = species: Oryctolagus cuniculus; test: Inhibitory selectivity for Phenylephrine (PE) and Potassium (K+) induced contraction on rabbit renal artery
Oryctolagus cuniculus [6] = species: Oryctolagus cuniculus; test: 50% inhibition of contraction induced by potassium on rabbit renal artery; in short: as §2
Oryctolagus cuniculus [7] = species: Oryctolagus cuniculus; test: Inhibition of contraction induced by phenylephrine on rabbit renal artery; in short: as §2
Oryctolagus cuniculus [8] = species: Oryctolagus cuniculus; test: Inhibition of contraction induced by potassium on rabbit renal artery; in short: as §2

IC50 (Oryctolagus cuniculus [2]) [µM] | IC50 (Oryctolagus cuniculus [3]) [µM] | IC50 (Oryctolagus cuniculus [4]) [µM] | IC50 ratio (Oryctolagus cuniculus [5]) | SMILES | Inhibition (Oryctolagus cuniculus [1]) [%] | Inhibition (Oryctolagus cuniculus [6]) [%] | Inhibition (Oryctolagus cuniculus [7]) [%] | Inhibition (Oryctolagus cuniculus [8]) [%]
> 30 | 20.9 | 57.4 | 0.36 | COc1ccc(CCNCC2CN(C)c3ccccc3O2)cc1OC (centres undefined) | 46 | – | – | –
26.3 | – | 74.8 | – | Fc1ccc(C(OCCNCC2CNc3ccccc3O2)c2ccc(F)cc2)cc1 (centres undefined) | – | – | – | –
> 30 | 1.4 | 23.1 | 0.06 | CN1CC(CN2CCN(c3ccc(F)cc3)CC2)Oc2ccccc21 (centres undefined) | 32 | – | – | –
> 30 | 42 | > 100 | – | COc1ccc(CCNCCC2CNc3ccccc3O2)cc1OC (centres undefined) | 26 | 25 | – | –
> 30 | 14.6 | 2.2 | 7.3 | COc1ccc(CCN(C)CCCC2Oc3cc4c(cc3NC2=O)OCCO4)cc1OC (centres undefined) | 0 | – | – | –
13.9 | 43.1 | 8.6 | 5 | COc1ccc(CCNCCCCC2CN(Cc3ccccc3)c3ccccc3O2)cc1OC (centres undefined) | – | – | – | –
> 30 | 13.3 | 7.3 | 1.8 | COc1ccc(CCNCCC2CN(S(=O)(=O)c3cccc4cnccc34)c3ccccc3O2)cc1OC (centres undefined) | 23 | – | – | –
> 30 | – | – | – | COc1ccc(CCNCC2CNc3ccccc3O2)cc1OC (centres undefined) | 26 | – | – | –
> 30 | 100 | ≥ 100 | >=1 | COc1ccc(CCN(CCCC2Oc3cc4c(cc3NC2=O)OCCO4)Cc2ccccc2)cc1OC (centres undefined) | 0 | – | 47 | 41
> 30 | – | 76.5 | 0.06 | Fc1ccc(N2CCN(CCCC3CN(Cc4ccccc4)c4ccccc4O3)CC2)cc1 (centres undefined) | 0 | – | – | –
30 | 33.7 | 15.1 | 2.2 | COc1ccc(CCNCCC2CN(Cc3ccc(OC)c(OC)c3)c3ccccc3O2)cc1OC (centres undefined) | 57 | – | – | –
> 30 | 11.4 | 9.4 | 1.2 | COc1ccc(CCNCC2CN(Cc3ccccc3)c3ccccc3O2)cc1OC (centres undefined) | 48 | – | – | –
> 30 | 2.8 | 19 | 0.15 | O=C(c1ccccc1)N1CC(CCCN2CCN(c3ccc(F)cc3)CC2)Oc2ccccc21 (centres undefined) | 8 | – | – | –
12.3 | 10.1 | 4.4 | 2.3 | COc1ccc(CCNCCC2CN(Cc3ccccc3)c3ccccc3O2)cc1OC (centres undefined) | – | – | – | –
21.8 | 11.8 | 44.7 | 0.26 | COc1ccc(CCNCCC2CN(C)c3ccccc3O2)cc1OC (centres undefined) | – | – | – | –
> 30 | 100 | > 100 | – | COc1ccc(CCNCCCC2CNc3ccccc3O2)cc1OC (centres undefined) | 16 | – | 49 | 30
> 30 | 93.3 | 17.6 | 5.3 | Fc1ccc(C(OCCNCC2CN(Cc3ccccc3)c3ccccc3O2)c2ccc(F)cc2)cc1 (centres undefined) | 5 | – | – | –
11.8 | 21.6 | 10.2 | 2.1 | COc1ccc(CCNCCCC2CN(Cc3ccccc3)c3ccccc3O2)cc1OC (centres undefined) | – | – | – | –
> 30 | 83.7 | 8.3 | 10.1 | COc1ccc(CCNCCC2CN(S(=O)(=O)c3cccc4ccccc34)c3ccccc3O2)cc1OC (centres undefined) | 46 | – | – | –
> 30 | 32.6 | 7.9 | 4.1 | COc1ccc(CCN(C)CCC2CN(Cc3ccccc3)c3ccccc3O2)cc1OC (centres undefined) | 37 | – | – | –
30 | 12.6 | 8.4 | 1.5 | COc1ccc(CCNCCCC2CN(C(=O)c3ccccc3)c3ccccc3O2)cc1OC (centres undefined) | – | – | – | –
> 30 | 3.2 | 11 | 0.29 | Fc1ccc(N2CCN(CCCC3CNc4ccccc4O3)CC2)cc1 (centres undefined) | 22 | – | – | –
> 30 | 0.43 | 45.3 | 0.009 | O=C1Nc2cc3c(cc2OC1CCCN1CCN(c2ccc(F)cc2)CC1)OCCO3 (centres undefined) | 22 | – | – | –
> 30 | 14.2 | > 100 | – | COc1ccc(CCNCCCC2Oc3cc4c(cc3NC2=O)OCCO4)cc1OC (centres undefined) | 0 | – | – | 38
> 30 | 10.9 | 52.4 | 0.21 | Fc1ccc(N2CCN(CC3CN(Cc4ccccc4)c4ccccc4O3)CC2)cc1 (centres undefined) | 2 | – | – | –
> 30 | > 100 | > 100 | – | Fc1ccc(C(OCCNCCCC2CN(Cc3ccccc3)c3ccccc3O2)c2ccc(F)cc2)cc1 (centres undefined) | 5 | – | 12 | 26
> 30 | 1.6 | 24.7 | 0.07 | Fc1ccc(N2CCN(CC3CNc4ccccc4O3)CC2)cc1 (centres undefined) | 9 | – | – | –
> 30 | – | – | – | CN(CCOC(c1ccc(F)cc1)c1ccc(F)cc1)CC1CNc2ccccc2O1 (centres undefined) | 23 | – | – | –
